Measured values taken from ChEMBL document CHEMBL1137779, “Discovery of 2-[5-(4-chloro-phenyl)-1-(2,4-dichloro-phenyl)-4-ethyl-1H-pyrazol-3-yl]-1,5,5-trimethyl-1,5-dihydro-imidazol-4-thione (BPR-890) via an active metabolite. A novel, potent and selective cannabinoid-1 receptor inverse agonist with high antiobesity efficacy in DIO mice” (J Med Chem, 2009).
Activity calls are given as the source filed them. The calls are words filed in the database; no cut-off is given here.

Key:
Cannabinoid receptor 2 = Cannabinoid receptor 2 (Homo sapiens, UniProt P34972); assay: Displacement of [3H]CP-55940 from human recombinant CB2R expressed in HEK293 cells; assay type: cell-based
Homo sapiens = species on record: Homo sapiens; assay: Selectivity ratio of IC50 for human recombinant CB2R to IC50 for human recombinant CB1R
Procedure, shortened: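 hCB1- or hCB2-transfected HEK 293 stable clones; purified membranes (0.2-8 μg) incubated with 0.75 nM [3H]CP-55,940 plus test compound in 50 mM Tris-HCl, 5 mM MgCl2, 1 mM EDTA, 0.3% BSA, pH 7.4, 1.5 h at 30 °C. Nonspecific binding with 1 μM CP-55,940. Filtration, bound radioactivity counted; IC50 by nonlinear regression. Mean ± SD of at least three independent experiments.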

Cannabinoid receptor 1 [1] = target: T1, Cannabinoid receptor 1 (Homo sapiens, UniProt P21554); assay: biochemical; assay type: cell-based, HEK293
Cannabinoid receptor 1 [2] = target: T1, Cannabinoid receptor 1; assay type: cell-based, HEK293
Mus musculus [3] = assay: Reduction of food intake in diet induced obesity C57BL/6 mouse model at 0.3 mg/kg, po after 29 days; assay type: functional, organism-based; parameters: dose 0.3 mg/kg
Procedure, shortened: (§1)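 Weight-matched DIO mice (n = 8/group) gavaged once daily with compound or vehicle (10% DMSO/10% Tween 80/80% H2O) for 29 days. Food consumed and body weight measured daily. Mean ± standard error.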

Mus musculus [4] = assay: Reduction of food intake in diet induced obesity C57BL/6 mouse model at 0.03 mg/kg, po after 29 days; assay type: functional, organism-based; parameters: dose 0.03 mg/kg; procedure, shortened: as §1
Mus musculus [5] = assay: Reduction of food intake in diet induced obesity C57BL/6 mouse model at 0.1 mg/kg, po after 29 days; assay type: functional, organism-based; parameters: dose 0.1 mg/kg; procedure, shortened: as §1
Rattus norvegicus [6] = assay: Induction of weight loss in diet induced obesity Wistar rat model at 0.3 mg/kg, po qd after 29 days relative to control; assay type: functional
Brain [7] = assay: Drug level in brain of diet-induced obesity C57BL/6 mouse model at 0.3 mg/kg, po; assay type: ADME, organism-based; parameters: dose 0.3 mg/kg, route oral; details: in vivo
Mus musculus [8] = assay: Induction of weight loss in diet induced obesity C57BL/6 mouse model at 0.03 mg/kg, po after 29 days relative to control; assay type: functional
Procedure, shortened: (§2)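 DIO mice, weight-matched into groups (n = 8/group), given vehicle (10% DMSO/10% Tween 80/80% H2O) or compound by oral gavage once daily for 29 days. Food intake and body weight recorded daily. Read-out is cumulative percentage body-weight change versus vehicle, reported as mean ± standard error.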

Rattus norvegicus [9] = assay: Suppression of food intake in Wistar rat spontaneously feeding model at 0.3 mg/kg, po after 6 hrs
Mus musculus [10] = assay: Induction of weight loss in po dosed diet induced obesity C57BL/6 mouse model assessed as minimum effective dose after 29 days; assay type: functional; procedure, shortened: as §2
Mus musculus [11] = assay: Induction of weight loss in diet induced obesity C57BL/6 mouse model at 0.3 mg/kg, po after 29 days relative to control; assay type: functional; procedure, shortened: as §2
Mus musculus [12] = assay: Induction of weight loss in diet induced obesity C57BL/6 mouse model at 0.1 mg/kg, po after 29 days relative to control; assay type: functional; procedure, shortened: as §2
Rattus norvegicus [13] = assay: Induction of weight loss in diet induced obesity Wistar rat model at 0.1 mg/kg, po qd after 29 days relative to control; assay type: functional
Mus musculus [14] = assay: Induction of weight loss in diet induced obesity C57BL/6 mouse model at 1 mg/kg, po after 29 days relative to control; assay type: functional; procedure, shortened: as §2
Brain [15] = assay: Drug level in brain of diet-induced obesity C57BL/6 mouse model at 1 mg/kg, po; assay type: ADME, organism-based; parameters: dose 1 mg/kg, route oral; details: in vivo
Rattus norvegicus [16] = assay: Suppression of food intake in Wistar rat spontaneously feeding model at 3 mg/kg, po after 6 hrs
Brain [17] = assay: Drug level in brain of diet-induced obesity C57BL/6 mouse model at 10 mg/kg, po; assay type: ADME, organism-based; parameters: dose 10 mg/kg, route oral; details: in vivo
Mus musculus [18] = assay: Induction of weight loss in diet induced obesity C57BL/6 mouse model at 10 mg/kg, po qd relative to control; assay type: functional; procedure, shortened: as §2

T1 sequence (P21554 whole entry): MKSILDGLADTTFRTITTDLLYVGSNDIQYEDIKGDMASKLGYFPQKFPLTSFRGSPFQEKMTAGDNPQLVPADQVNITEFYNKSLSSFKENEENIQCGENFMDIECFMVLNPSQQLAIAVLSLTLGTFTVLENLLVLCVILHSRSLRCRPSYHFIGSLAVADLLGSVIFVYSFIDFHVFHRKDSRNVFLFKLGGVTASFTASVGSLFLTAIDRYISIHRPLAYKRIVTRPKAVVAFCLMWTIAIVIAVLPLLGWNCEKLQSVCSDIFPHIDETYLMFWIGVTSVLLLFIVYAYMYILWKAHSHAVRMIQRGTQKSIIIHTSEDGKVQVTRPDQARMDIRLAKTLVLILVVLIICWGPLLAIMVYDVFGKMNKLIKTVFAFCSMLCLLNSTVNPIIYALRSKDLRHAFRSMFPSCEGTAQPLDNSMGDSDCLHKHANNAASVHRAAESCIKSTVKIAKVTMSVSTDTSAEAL
Cannabinoid receptor 2, sequence (P34972 whole entry): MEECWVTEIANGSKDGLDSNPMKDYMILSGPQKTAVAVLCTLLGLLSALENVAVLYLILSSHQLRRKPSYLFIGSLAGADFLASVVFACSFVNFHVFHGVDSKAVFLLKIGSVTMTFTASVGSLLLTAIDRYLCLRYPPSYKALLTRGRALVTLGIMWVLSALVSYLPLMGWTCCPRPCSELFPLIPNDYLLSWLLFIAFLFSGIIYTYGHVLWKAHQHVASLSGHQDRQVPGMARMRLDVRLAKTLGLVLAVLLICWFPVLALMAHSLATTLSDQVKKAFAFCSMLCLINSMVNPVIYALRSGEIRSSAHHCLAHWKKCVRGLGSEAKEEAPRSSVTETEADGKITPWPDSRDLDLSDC

SMILES	IC50 (Cannabinoid receptor 2) [nM]	Ratio IC50 (Homo sapiens)	IC50 (Cannabinoid receptor 1 [1]) [nM]	other results
Cc1c(C2=NC(=O)C(C)(C)N2Cc2ccccc2)nn(-c2ccc(Cl)cc2Cl)c1-c1ccc(Cl)cc1	5130	26	197	–
CCCN1C(c2nn(-c3ccc(Cl)cc3Cl)c(-c3ccc(Cl)cc3)c2C)=NC(=O)C1(C)C	5510	7	854	–
Cc1c(C2=NC(=O)C(C)(C)N2C)nn(-c2ccc(Cl)cc2Cl)c1-c1ccc(C(F)(F)F)cc1	3970	250	15.9	EC50 (Cannabinoid receptor 1 [2]): 81 nM
CCc1c(C2=NC(=S)C(C)(C)N2C)nn(-c2ccc(Cl)cc2Cl)c1-c1ccc(Cl)cc1	4750	396	12	Activity (Mus musculus [3]): Active; Activity (Mus musculus [4]): Active; Activity (Mus musculus [5]): Active; Activity (Rattus norvegicus [6]): 9.5%; Drug uptake (Brain [7]): 243 ng/g; Activity (Mus musculus [8]): 14.7%; Activity (Rattus norvegicus [9]): Active; MED (Mus musculus [10]): 0.03 mg/kg; Activity (Mus musculus [11]): 25.4%; EC50 (Cannabinoid receptor 1 [2]): 5.1 nM; Activity (Mus musculus [12]): 19.4%; Activity (Rattus norvegicus [13]): 5.1%
CCc1c(C2=NC(C)(C)C(=O)N2C)nn(-c2ccc(Cl)cc2Cl)c1-c1ccc(Cl)cc1	4330	128	33.8	EC50 (Cannabinoid receptor 1 [2]): 65.5 nM
CCc1c(C2=NC(C)(C)C(=O)N2)nn(-c2ccc(Cl)cc2Cl)c1-c1ccc(Cl)cc1	10300	314	32.6	Activity (Mus musculus [14]): 27.4%; MED (Mus musculus [10]): 0.1 mg/kg; EC50 (Cannabinoid receptor 1 [2]): 20.2 nM; Drug uptake (Brain [15]): 1118 ng/g; Activity (Rattus norvegicus [16]): Active
CN1C(c2cc(-c3ccc(Cl)cc3)n(-c3ccc(Cl)cc3Cl)n2)=NC(=O)C1(C)C	7950	24	325	–
Cc1c(C(=O)NN2CCCCC2)nn(-c2ccc(Cl)cc2Cl)c1-c1ccc(Cl)cc1 [RIMONABANT]	–	–	–	Drug uptake (Brain [17]): 113 ng/g; Activity (Mus musculus [18]): 23.8%
Cc1c(C2=NC(=O)C(C)(C)N2C2CC2)nn(-c2ccc(Cl)cc2Cl)c1-c1ccc(Cl)cc1	1950	21	95.2	–
Cc1c(C(=O)NC(=O)C(C)(C)N(C)C)nn(-c2ccc(Cl)cc2Cl)c1-c1ccc(Cl)cc1	–	35	82.9	–
CCCCN1C(c2nn(-c3ccc(Cl)cc3Cl)c(-c3ccc(Cl)cc3)c2C)=NC(=O)C1(C)C	4760	4	1110	–

The next lines start with results.

IC50 (Cannabinoid receptor 2) [nM]	Ratio IC50 (Homo sapiens)	IC50 (Cannabinoid receptor 1 [1]) [nM]	SMILES	other results
822	19	43.9	CN1C(c2nn(-c3ccc(Cl)cc3Cl)c(-c3ccc(Cl)cc3)c2C2CC2)=NC(=O)C1(C)C	–
1060	5	212	COc1ccc(-c2c(C)c(C3=NC(=O)C(C)(C)N3C)nn2-c2ccc(Cl)cc2Cl)cc1	–
901	143	6.3	Cc1c(C2=NC(=S)C(C)(C)N2C)nn(-c2ccc(Cl)cc2Cl)c1-c1ccc(Cl)cc1	EC50 (Cannabinoid receptor 1 [2]): 8.5 nM
768	47	16.3	CCc1c(C2=NC(=O)C(C)(C)N2C)nn(-c2ccc(Cl)cc2Cl)c1-c1ccc(Br)cc1	–
1100	23	47.4	Cc1c(C2=NC(=O)C(C)(C)N2C)nn(-c2ccc(Cl)cc2Cl)c1-c1ccc(Br)cc1	–
2740	213	12.9	CCc1c(C2=NC(=O)C(C)(C)N2C)nn(-c2ccc(Cl)cc2Cl)c1-c1ccc(Cl)cc1	EC50 (Cannabinoid receptor 1 [2]): 9.8 nM
497	40	12.3	CCc1c(C2=NC3(CCCCC3)C(=O)N2)nn(-c2ccc(Cl)cc2Cl)c1-c1ccc(Cl)cc1	–
2880	12	249	C=CCN1C(c2nn(-c3ccc(Cl)cc3Cl)c(-c3ccc(Cl)cc3)c2C)=NC(=O)C1(C)C	–
3250	97	33.6	Cc1c(C2=NC(C)(C)C(=O)N2C)nn(-c2ccc(Cl)cc2Cl)c1-c1ccc(Cl)cc1	–
487	9	54.7	Cc1c(C2=NC(=O)C(C)(C)N2C)nn(-c2ccc(Cl)cc2Cl)c1-c1ccc(Cl)cc1	–
1370	94	14.6	CCc1c(C2=NC3(CCCC3)C(=O)N2)nn(-c2ccc(Cl)cc2Cl)c1-c1ccc(Cl)cc1	–
3180	139	22.8	CCc1c(C2=NC3(CCC3)C(=O)N2)nn(-c2ccc(Cl)cc2Cl)c1-c1ccc(Cl)cc1	EC50 (Cannabinoid receptor 1 [2]): 12.3 nM
1570	37	42.5	CN1C(c2nn(-c3ccc(Cl)cc3Cl)c(-c3ccc(Cl)cc3)c2Br)=NC(=O)C1(C)C	–
3500	66	53.4	Cc1c(C2=NC(C)(C)C(=O)N2)nn(-c2ccc(Cl)cc2Cl)c1-c1ccc(Cl)cc1	–
1170	11	107	CCN1C(c2nn(-c3ccc(Cl)cc3Cl)c(-c3ccc(Cl)cc3)c2C)=NC(=O)C1(C)C	–
